For 33 molecules, IC50 and half-life results are on record in ChEMBL document CHEMBL4706506 (Eur J Med Chem, 2020).

A value given as a limit tells only on which side of the number the result lay.

As a reminder, the IC50 is the concentration at which inhibition is half-maximal. The term half-life denotes the time in which the quantity being followed falls by half.

For one data set, the system named is B16-F0. As to the kind of experiment: Antiproliferative activity against mouse B16-F0 cells assessed as inhibition of cell proliferation measured after 48 hrs by CCK-8 assay. In kind it is functional, cell-based. Particulars: B16F0, 48 h. An outline of the steps:
(§1)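 RPMI-1640 with 10% FBS, 37 °C, 5% CO2. Cells seeded at 1-3 × 10^4/well and exposed to 0.00098–64 μM (nine 4-fold steps) or 0.1% DMSO vehicle for 48 h. CCK-8 then added for 4 h; absorbance read at 450 nm. IC50 taken from dose–response curves; mean ± SD of three independent experiments.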
Background: Formazan colour is commonly taken as a measure of viable cells.

The subject of the next data set is A549. Kind of data set: Antiproliferative activity against human A549 cells assessed as inhibition of cell proliferation measured after 48 hrs by CCK-8 assay. It counts as functional, cell-based. Particulars: A549, 48 h. A digest of the protocol:
as §1

In another data set the test system is HCT-116. As to the kind of experiment: Antiproliferative activity against human HCT-116 cells assessed as inhibition of cell proliferation measured after 48 hrs by CCK-8 assay. In kind it is functional, cell-based. Particulars: HCT-116, 48 h. A digest of the protocol: as §1
Another data set concerns MCF7. As to the kind of experiment: Antiproliferative activity against human MCF7 cells assessed as inhibition of cell proliferation measured after 48 hrs by CCK-8 assay. Particulars: MCF7, 48 h. It counts as functional, cell-based.
The next data set deals with HeLa. Kind of data set: Antiproliferative activity against human HeLa cells assessed as inhibition of cell proliferation measured after 48 hrs by CCK-8 assay. In kind it is functional, cell-based. An outline of the steps: as §1
Data set [1] in a line: Metabolic stability in human liver microsomes assessed as half life in presence of NADPH at 0.5 uM measured after 4 hrs by LC/MS method. It counts as ADME, Microsome. On the technique in general: Liver microsomes are a subcellular fraction often used to study metabolism.
Data set [2] is described as follows: Metabolic stability in mouse liver microsomes assessed as half life in presence of NADPH at 0.5 uM measured after 4 hrs by LC/MS method. In kind it is ADME, Microsome.

In the case of `COc1cc(-c2ccnc3cc(-c4ccc(C(C)(C)C)cc4)nn23)cc(OC)c1OC`, the IC50 in the data set with B16-F0, in the data set with A549, in the data set on HCT-116, with MCF7 and in the data set with HeLa was over 10 µM in each case.

As for `COc1cc(-c2ccnc3cc(-c4cccc(C#N)c4)nn23)cc(OC)c1OC`, the IC50 with B16-F0, with A549, with HCT-116, with MCF7 and in the data set on HeLa was over 10 µM each time.

Regarding `COc1cc(-c2ccnc3cc(-c4ccc5c(cnn5C)c4)nn23)cc(OC)c1OC`, the half-maximal inhibitory concentration (IC50) in the data set on B16-F0 was 1.47 µM; in the data set on A549, 0.233 µM; in the data set with HCT-116 it was 2.44 µM; with MCF7 it was 0.279 µM; in the data set with HeLa, 0.097 µM.

Turning to `COc1cc(-c2ccnc3cc(-c4cn(CO)c5ccccc45)nn23)cc(OC)c1OC`, the IC50 with B16-F0 was 0.093 µM; with A549, 0.167 µM; with HCT-116, 0.128 µM; with MCF7, 0.019 µM; in the data set with HeLa, 0.103 µM.

`COc1cc(-c2ccnc3cc(-c4ccc(N5CCOCC5)cc4)nn23)cc(OC)c1OC`: the IC50 in the data set on B16-F0, in the data set on A549, in the data set with HCT-116, in the data set on MCF7 and with HeLa was over 10 µM each time.

For `COc1cc(-c2ccnc3cc(-c4cn(C)c5ccccc45)nn23)cc(OC)c1OC`, the concentration for half-maximal inhibition (IC50) with B16-F0 was 0.185 µM; in the data set with A549, 1.34 µM; in the data set on HCT-116 it was 0.762 µM; in the data set on MCF7, 0.095 µM; in the data set on HeLa it was 0.399 µM.

On to `COc1cc(-c2ccnc3cc(-c4cn(C(=O)OC(C)(C)C)c5ccccc45)nn23)cc(OC)c1OC`, for which the half-maximal inhibitory concentration (IC50) was determined as 3.07 µM with B16-F0; 2.06 µM with A549; 5.72 µM with HCT-116; 0.268 µM in the data set on MCF7; 3.77 µM in the data set with HeLa.

On to `COc1cc(-c2ccnc3cc(-c4ccc5cc[nH]c5c4)nn23)cc(OC)c1OC`, for which the IC50 with B16-F0 is 0.055 µM; in the data set on A549, 0.17 µM; in the data set on HCT-116 it was 0.187 µM; in the data set on MCF7, 0.023 µM; in the data set on HeLa, 0.125 µM.

As to `COc1cc(-c2ccnc3cc(-c4ccc(F)cc4)nn23)cc(OC)c1OC`, the IC50 amounted to 4.54 µM with B16-F0; 3.8 µM in the data set on A549; 5.03 µM in the data set on HCT-116; 1.28 µM in the data set on MCF7; 5.84 µM in the data set on HeLa.

Regarding `COc1cc(-c2ccnc3cc(-c4ccc(Cl)cc4)nn23)cc(OC)c1OC`, the IC50 in the data set with B16-F0 is 4.09 µM; in the data set on A549, 3.06 µM; with HCT-116, 3.33 µM; in the data set on MCF7, 2.32 µM; with HeLa, 1.49 µM.

For the molecule `COc1cc(-c2ccnc3cc(-c4ccc(CO)cc4)nn23)cc(OC)c1OC`, the 50% inhibitory concentration (IC50) in the data set with B16-F0 stood at 1.09 µM; with A549 it was 1.1 µM; with HCT-116, 0.861 µM; in the data set with MCF7 it was 1.07 µM; in the data set with HeLa it was 0.456 µM.

Regarding `COc1ccc(-c2cc3nccc(-c4cc(OC)c(OC)c(OC)c4)n3n2)cc1F`, the IC50 with B16-F0 amounted to 3.95 µM; with A549 it was 0.545 µM; in the data set with HCT-116, 2.84 µM; in the data set with MCF7, 0.183 µM; in the data set on HeLa it was 0.236 µM.

Regarding `COc1cc(-c2ccnc3c(-c4c[nH]c5ccccc45)cnn23)cc(OC)c1OC`, the IC50 in the data set with B16-F0, with A549, with HCT-116, in the data set with MCF7 and in the data set with HeLa was over 10 µM in each case.

On to `COc1cc(-c2cc3nccc(-c4cc(OC)c(OC)c(OC)c4)n3n2)cc(OC)c1OC`, for which the half-inhibitory concentration (IC50) in the data set on B16-F0, in the data set on A549, in the data set on HCT-116, in the data set with MCF7 and in the data set with HeLa was over 10 µM throughout.

Consider `C=Cc1ccc(-c2cc3nccc(-c4cc(OC)c(OC)c(OC)c4)n3n2)cc1`, for which the 50% inhibitory concentration (IC50) stood at 0.788 µM in the data set on B16-F0; 1.03 µM in the data set on A549; 1.05 µM with HCT-116; 0.193 µM in the data set with MCF7; 0.882 µM with HeLa.

Consider `COc1cc(C(=O)c2csc(-c3ccccc3)n2)cc(OC)c1OC`, for which the values for the half-life at 0.5 µM in data set [1] and in data set [2] were 17 min and under 5 min, respectively.

As to `Cn1ccc2cc(-c3cc4nccc(-c5ccc(F)cc5)n4n3)ccc21`, the IC50 with B16-F0 turned out to be 4.78 µM; in the data set on A549 it was 3.52 µM; with HCT-116, 2.16 µM; in the data set with MCF7, 4.58 µM; with HeLa it was 5.21 µM.

As to `CCOC(=O)c1ccc(-c2cc3nccc(-c4cc(OC)c(OC)c(OC)c4)n3n2)cc1`, the IC50 in the data set on B16-F0, in the data set on A549, in the data set on HCT-116, with MCF7 and in the data set on HeLa was over 10 µM throughout.

Take `COc1cc(-c2cc3nccc(-c4c[nH]c5ccccc45)n3n2)cc(OC)c1OC`: the IC50 in the data set with B16-F0, in the data set on A549, with HCT-116, with MCF7 and with HeLa was over 10 µM each time.

For the molecule `COc1ccc(-c2cc3nccc(-c4cc(OC)c(OC)c(OC)c4)n3n2)cc1N`, the IC50 amounted to 0.088 µM in the data set with B16-F0; 0.138 µM in the data set on A549; 0.251 µM with HCT-116; 0.027 µM in the data set on MCF7; 0.283 µM in the data set with HeLa.

As to `COc1ccc(-c2cc3nccc(-c4cc(OC)c(OC)c(OC)c4)n3n2)cc1[N+](=O)[O-]`, the IC50 in the data set with B16-F0, in the data set on A549, with HCT-116, in the data set on MCF7 and in the data set on HeLa was over 10 µM in each case.

Regarding `COc1cc(-c2ccnc3cc(-c4ccc5ccn(C)c5c4)nn23)cc(OC)c1OC`, the IC50 in the data set on B16-F0 was found to be 0.657 µM; in the data set on A549 it was 0.829 µM; in the data set with HCT-116, 1.04 µM; in the data set on MCF7, 0.074 µM; with HeLa, 0.187 µM.

For the molecule `COc1cc(-c2ccnc3cc(-c4ccc(C(C)=O)cc4)nn23)cc(OC)c1OC`, the IC50 was determined as 3.93 µM with B16-F0; 4.1 µM in the data set with A549; 4.39 µM with HCT-116; 5.23 µM in the data set with MCF7; 1.81 µM with HeLa.

In the case of `COc1cc(-c2ccnc3cc(-c4ccccc4)nn23)cc(OC)c1OC`, the IC50 with B16-F0 came to 4.73 µM; in the data set on A549, 0.208 µM; in the data set on HCT-116, 3.88 µM; in the data set with MCF7 it was 0.254 µM; with HeLa, 0.458 µM.

Take `Cc1ccc(-c2cc3nccc(-c4ccc(F)cc4)n3n2)cc1`: the IC50 in the data set with B16-F0, in the data set on A549, in the data set with HCT-116, with MCF7 and in the data set on HeLa was over 10 µM each time.

For the molecule `COc1cc(-c2ccnc3cc(-c4ccc(N(C)C)cc4)nn23)cc(OC)c1OC`, the half-inhibitory concentration (IC50) in the data set on B16-F0 is 0.702 µM; with A549 it was 1.1 µM; in the data set on HCT-116 it was 2.05 µM; in the data set with MCF7, 0.044 µM; in the data set with HeLa it was 0.378 µM.

As to `COc1cc(-c2ccnc3cc(-c4ccc(C)c(C)c4)nn23)cc(OC)c1OC`, the half-maximal inhibitory concentration (IC50) with B16-F0 was 0.391 µM; in the data set with A549, 0.272 µM; with HCT-116, 0.261 µM; with MCF7 it was 0.026 µM; in the data set with HeLa it was 0.241 µM.

For the molecule `COc1cc(-c2ccnc3cc(-c4c[nH]c5ccccc45)nn23)cc(OC)c1OC`, the half-inhibitory concentration (IC50) with B16-F0 amounted to 0.04 µM; in the data set with A549, 0.029 µM; with HCT-116, 0.035 µM; in the data set on MCF7, 0.085 µM; in the data set with HeLa it was 0.195 µM.

For the molecule `COc1cc(-c2ccnc3cc(-c4cccc(C)c4)nn23)cc(OC)c1OC`, the IC50 with B16-F0 amounted to 2.22 µM; with A549 it was 5.73 µM; in the data set on HCT-116, 6.15 µM; in the data set on MCF7 it was 1.08 µM; in the data set on HeLa, 4.23 µM.

In the case of `COc1cc(-c2ccnc3cc(-c4ccc(C(F)(F)F)cc4)nn23)cc(OC)c1OC`, the half-maximal inhibitory concentration (IC50) in the data set on B16-F0 was 1.77 µM; in the data set on A549, 2.07 µM; with HCT-116, 1.86 µM; with MCF7, 2.44 µM; in the data set with HeLa, 1.84 µM.

As for `COc1cc(-c2ccnc3cc(-c4cnn(C)c4)nn23)cc(OC)c1OC`, the 50% inhibitory concentration (IC50) with B16-F0 worked out at 1.24 µM; in the data set on A549, 1.15 µM; in the data set on HCT-116, 2.11 µM; with MCF7 it was 0.274 µM; with HeLa it was 1.83 µM.

For `COc1ccc(-c2cc3nccc(-c4cc(OC)c(OC)c(OC)c4)n3n2)cc1`, the IC50 with B16-F0 turned out to be 1.41 µM; with A549, 0.376 µM; in the data set on HCT-116, 0.404 µM; with MCF7, 0.125 µM; with HeLa, 0.373 µM.

As for `CCn1c2ccccc2c2cc(-c3cc4nccc(-c5cc(OC)c(OC)c(OC)c5)n4n3)ccc21`, the 50% inhibitory concentration (IC50) is 1.8 µM in the data set on B16-F0; 0.643 µM with A549; 1.53 µM with HCT-116; 0.242 µM with MCF7; 0.16 µM in the data set on HeLa.
